Source: ChEMBL document CHEMBL1124533, “Inhibition of human leukocyte elastase by derivatives of N-hydroxysuccinimide. A structure-activity-relationship study” (J Med Chem, 1989)
Calls of active or inactive are those of the source. No cut-off for these calls is given here.

Experiments:
[1] = target: T1, Neutrophil elastase (Homo sapiens) (UniProt P08246); test: Catalytic rate constant (Kobs/[I]) against human leukocyte elastase was determined
T1 sequence (whole entry): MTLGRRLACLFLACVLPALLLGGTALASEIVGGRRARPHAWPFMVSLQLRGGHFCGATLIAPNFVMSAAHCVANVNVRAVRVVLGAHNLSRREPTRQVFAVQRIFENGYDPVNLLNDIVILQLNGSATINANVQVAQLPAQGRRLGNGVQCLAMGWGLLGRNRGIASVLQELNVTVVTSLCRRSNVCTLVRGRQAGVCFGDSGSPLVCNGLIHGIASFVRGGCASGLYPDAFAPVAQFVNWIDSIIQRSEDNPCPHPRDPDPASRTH
In short: (§1)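 Human leukocyte elastase (10 μL of 2.23 × 10⁻⁵ M stock in 0.05 M sodium acetate, pH 5.5) preincubated with inhibitor (20 μL of 2.23 × 10⁻² M DMSO stock) in HEPES pH 7.2, 1 mL total, thermostated. Aliquots withdrawn over time into MeOSuc-Ala-Ala-Pro-Val-pNA; A410 read for 2 min after 30 s. kobs from ln(vt/v0) vs t, divided by [I]; mean of two determinations.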

[2] = target: T1, Neutrophil elastase (Homo sapiens); test: Catalytic rate constant (Kobs/[I]) against human leukocyte elastase was determined; Inactive; in short: as §1

| SMILES | K obs / 1 [1] [M⁻¹ s⁻¹] | K obs / 1 [2] |
| --- | --- | --- |
| O=C1CC(Cc2ccccc2)C(=O)N1OS(=O)(=O)c1ccccc1 (stereo unspecified) | 1170 |  |
| CC(C)CC1CC(=O)N(OS(C)(=O)=O)C1=O (stereo unspecified) | 49300 |  |
| CN(C)S(=O)(=O)ON1C(=O)CC(Cc2ccccc2)C1=O (stereo unspecified) | 323 |  |
| CCCCS(=O)(=O)ON1C(=O)CC(Cc2ccccc2)C1=O (stereo unspecified) | 1680 |  |
| CS(=O)(=O)ON1C(=O)CC(Cc2ccc(C(F)(F)F)cc2)C1=O (stereo unspecified) | 84 |  |
| CC(C)CCC1CC(=O)N(OS(=O)(=O)/C=C/c2ccccc2)C1=O (stereo unspecified) | 2250 |  |
| O=C1CC(Cc2ccccc2)C(=O)N1OS(=O)(=O)Cc1ccccc1 (stereo unspecified) | 770 |  |
| O=C1CC(Cc2ccccc2)C(=O)N1OS(=O)(=O)c1ccc(F)cc1 (stereo unspecified) | 1110 |  |
| O=C1CC(Cc2ccccc2C(F)(F)F)C(=O)N1OS(=O)(=O)/C=C/c1ccccc1 (stereo unspecified) | 1860 |  |
| CS(=O)(=O)ON1C(=O)CC(Cc2ccccc2C(F)(F)F)C1=O (stereo unspecified) | 189 |  |
| O=C1CC(Cc2ccccc2)C(=O)N1OS(=O)(=O)/C=C/c1ccccc1 (stereo unspecified) | 9430 |  |
| CS(=O)(=O)ON1C(=O)CC(Cc2cccc(C(F)(F)F)c2)C1=O (stereo unspecified) | 217 |  |
| Cc1ccc(S(=O)(=O)ON2C(=O)CC(Cc3ccccc3)C2=O)cc1 (stereo unspecified) | 1610 |  |
| O=C1CC(Cc2ccccc2)C(=O)N1OS(=O)(=O)c1ccc2ccccc2c1 (stereo unspecified) | 1580 |  |
| O=C1CC(Cc2ccccc2)C(=O)N1OS(=O)(=O)c1cccc2ccccc12 (stereo unspecified) | 620 |  |
| CC(C)CC1CC(=O)N(OS(=O)(=O)/C=C/c2ccccc2)C1=O (stereo unspecified) | > 100000 |  |
| O=C1CCC(=O)N1OS(=O)(=O)/C=C/c1ccccc1 |  | inactive |
| CC(C)S(=O)(=O)ON1C(=O)CC(Cc2ccccc2)C1=O (stereo unspecified) | 1100 |  |
| CCCCCCCCS(=O)(=O)ON1C(=O)CC(Cc2ccccc2)C1=O (stereo unspecified) | 1270 |  |
| CC(C)C1CC(=O)N(OS(C)(=O)=O)C1=O (stereo unspecified) | 3820 |  |
| CS(=O)(=O)ON1C(=O)CC(Cc2ccccc2)C1=O (stereo unspecified) | 1050 |  |
| O=C1CC(Cc2ccccc2)C(=O)N1OS(=O)(=O)c1ccc(Br)cc1 (stereo unspecified) | 1650 |  |
| CC(C)C1CC(=O)N(OS(=O)(=O)/C=C/c2ccccc2)C1=O (stereo unspecified) | > 100000 |  |
| CS(=O)(=O)ON1C(=O)CC(Cc2cccc(F)c2)C1=O (stereo unspecified) | 373 |  |
| CC(C)CCC1CC(=O)N(OS(C)(=O)=O)C1=O (stereo unspecified) | 361 |  |
| O=C1CC(Cc2ccccc2)C(=O)N1OS(=O)(=O)c1cccc(C(F)(F)F)c1 (stereo unspecified) | 316 |  |
